According to ChEMBL document CHEMBL1126207, “Base-catalyzed isomerization of retinoic acid. Synthesis and differentiation-inducing activities of 14-alkylated all-trans-, 13-cis-, and 20,14-retro-retinoic acids” (1992):
pEC50: −log10 of the molar value. Activity calls are given as the source filed them. The rule behind the calls is not given here.

Tests used:
HL-60 [1] = assay: Concentration required for 50% inhibition of differentiation-inducing activity against human promyelocytic leukemia cell line HL-60; type: functional; conditions: read-out: ED50 (the source's name)
Summary of the method: (§1)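 HL-60 cells kept in suspension in RPMI1640 with 5% FCS plus penicillin G/streptomycin, 37 °C, 5% CO2. Seeded near 8 × 10^4 cells/mL, compound added from 0.2 mM ethanol stock (final ethanol below 0.5%), 4-day incubation. Differentiation by NBT reduction (20 min, 37 °C, 0.2% NBT with TPA), formazan-positive cells counted on ≥200 cells; ED50 taken from NBT data; retinoic acid run concurrently.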

HL-60 [2] = assay: Concentration required for 50% inhibition of differentiation-inducing activity against human promyelocytic leukemia cell line HL-60; IA is inactive; type: functional, cell-based; summary of the method: as §1

Row | pEC50 (HL-60 [1]) | SMILES | ED50 (HL-60 [2])
1 | 8.62 | CC1=C(/C=C/C(C)=C/C=C/C(C)=C/C(=O)O)C(C)(C)CCC1 [TRETINOIN] | –
2 | – | CC1=C(/C=C/C(C)=C/C=C/C(C)=C(/C(=O)O)C(C)C)C(C)(C)CCC1 | inactive
3 | 8.23 | CC1=C(/C=C/C(C)=C/C=C/C(C)=C\C(=O)O)C(C)(C)CCC1 [ISOTRETINOIN] | –
4 | 7.20 | CC1=C(/C=C/C(C)=C/C=C/C(C)=C(/C)C(=O)O)C(C)(C)CCC1 | –
5 | – | CC1=C(/C=C/C(C)=C/C=C/C(C)=C(\C(=O)O)C(C)C)C(C)(C)CCC1 | inactive
6 | 6.17 | CC\C(C(=O)O)=C(C)/C=C/C=C(C)/C=C/C1=C(C)CCCC1(C)C | –
7 | 7.28 | C=C(/C=C/C=C(C)/C=C/C1=C(C)CCCC1(C)C)CC(=O)O | –
8 | 7.89 | CC1=C(/C=C/C(C)=C/C=C/C(C)=C(\C)C(=O)O)C(C)(C)CCC1 | –
9 | < 6.00 | C=C(/C=C/C=C(C)/C=C/C1=C(C)CCCC1(C)C)C(C)(C)C(=O)O | –
10 | 7.26 | C=C(/C=C/C=C(C)/C=C/C1=C(C)CCCC1(C)C)C(C)C(=O)O (stereo not given) | –
